# Reference: ChEMBL document CHEMBL3608263, “Identification and optimisation of 4,5-dihydrobenzo[1,2-d:3,4-d]bisthiazole and 4,5-dihydrothiazolo[4,5-h]quinazoline series of selective phosphatidylinositol-3 kinase alpha inhibitors” (Bioorg Med Chem Lett, 2015)
# Experiments:
# [1] = Permeability across basolateral to apical side in human Caco2 cells; format: ADME, cell-based; conditions: Caco-2, read-out: permeability
# [2] = Permeability across apical to basolateral side in human Caco2 cells; format: ADME, cell-based; conditions: Caco-2, read-out: permeability
# Rattus norvegicus [3] = test: Dose normalized AUC in Sprague-Dawley rat at 1 mg/kg, iv; format: ADME, organism-based; conditions: in vivo
# Procedure, shortened: (§1)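 Female Sprague-Dawley rats, conscious, permanently cannulated, with free access to food. Dosed 1.0 mg kg-1 intravenously and 3.0 mg kg-1 orally. Blood levels sampled from 5 minutes to 48 h post dose.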
# [4] = Volume of distribution at steady state in Sprague-Dawley rat at 1 mg/kg, iv and 3 mg/kg, po; format: ADME, organism-based; conditions: in vivo, read-out: Vdss; procedure, shortened: as §1
# [5] = Oral bioavailability in Sprague-Dawley rat at 3 mg/kg; format: ADME, organism-based; conditions: in vivo; procedure, shortened: as §1
# Rattus norvegicus [6] = test: Dose normalized AUC in Sprague-Dawley rat at 3 mg/kg, po; format: ADME, organism-based; conditions: in vivo; procedure, shortened: as §1
# [7] = Solubility of the compound at pH 6.8 by high throughput equilibrium method; format: physicochemical; conditions: buffer
# [8] = Plasma concentration in athymic nude mouse xenografted with Rat1-myr-p110alpha tumor at 50 mg/kg, po measured up to 8 hrs; format: ADME, organism-based
# Procedure, shortened: (§2)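 Female athymic mice bearing subcutaneous Rat1-myr-p110α xenografts were given one oral dose of 50 mg kg-1, as suspension or solution. At set time points, groups of n = 4 were sacrificed. Tumors were flash-frozen, pulverized and analysed by Western blot for Ser473 p-Akt. Compound was quantified in plasma in parallel.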
# [9] = Plasma concentration in athymic nude mouse xenografted with Rat1-myr-p110alpha tumor at 50 mg/kg, po measured after 16 hrs; format: ADME, organism-based; procedure, shortened: as §2
# Plasma = test: Drug uptake in plasma of athymic nude mouse xenografted with Rat1-myr-p110alpha tumor at 50 mg/kg, po measured at 8 hrs; format: ADME, organism-based; conditions: in vivo; procedure, shortened: as §2
Papp B→A [1],Papp A→B [2],AUC/dose (Rattus norvegicus [3]),Vd [4],bioavailability [5],AUC/dose (Rattus norvegicus [6]),solubility thermodynamic [7],Structure (SMILES),other results
15.6 ×10⁻⁶ cm/s,12.3 ×10⁻⁶ cm/s,561 nmol·h/L,2 L/kg,2%,70 nmol·h/L,,Cc1nc(NC(=O)N2CCC[C@H]2C(N)=O)sc1-c1csc(C(C)(C)C)n1,
,,,,,,125 µM,CC(C)(C)c1ncc2c(n1)-c1sc(NC(=O)N3CCC[C@H]3C(N)=O)nc1CC2,
,,,,,,351 µM,CC(C)(C)c1nc2c(s1)CCc1nc(NC(=O)N3CC[C@@H]4C[C@@]43C(N)=O)sc1-2,
,,,,,,9 µM,C[C@@H]1CCN(C(=O)Nc2nc3c(s2)-c2nc(C(C)(C)C)sc2CC3)[C@@H]1C(N)=O,
18.3 ×10⁻⁶ cm/s,3.8 ×10⁻⁶ cm/s,,,,,,Cc1nc(NC(=O)N2CCC[C@H]2C(N)=O)sc1-c1ccnc(C(C)(C)C(F)(F)F)c1 [ALPELISIB],
,,,,,,276 µM,CN(C)C[C@@H]1CCN(C(=O)Nc2nc3c(s2)-c2nc(C(C)(C)C)ncc2CC3)[C@@H]1C(N)=O,
,,,,,,14 µM,C[C@@H]1CCN(C(=O)Nc2nc3c(s2)-c2nc(C(C)(C)C(F)(F)F)sc2CC3)[C@@H]1C(N)=O,concentration at 8 h [8]: > 1000 nM
,,16472 nmol·h/L,0.6 L/kg,83%,13599 nmol·h/L,51 µM,CC(C)(C)c1ncc2c(n1)-c1sc(NC(=O)N3CC[C@@H]4C[C@@]43C(N)=O)nc1CC2,concentration at 16 h [9]: 1000 nM; Drug uptake (Plasma): Active
15.6 ×10⁻⁶ cm/s,12.1 ×10⁻⁶ cm/s,,,,,310 µM,CC(C)(C)c1nc2c(s1)CCc1nc(NC(=O)N3CCC[C@@]3(C)C(N)=O)sc1-2,
6.87 ×10⁻⁶ cm/s,0.76 ×10⁻⁶ cm/s,956 nmol·h/L,24 L/kg,56%,531 nmol·h/L,,CN(C)C[C@@H]1CCN(C(=O)Nc2nc3c(s2)-c2nc(C(C)(C)C)sc2CC3)[C@@H]1C(N)=O,
,,,,,,55 µM,NC(=O)[C@@H]1CCCN1C(=O)Nc1nc2c(s1)-c1nc(CC3CC3)sc1CC2,
,,,,,,9 µM,C[C@@H]1CCN(C(=O)Nc2nc3c(s2)-c2nc(C(C)(C)C(F)(F)F)ncc2CC3)[C@@H]1C(N)=O,
,,,,,,< 4 µM,C[C@H]1CCN(C(=O)Nc2nc3c(s2)-c2nc(C(C)(C)C)sc2CC3)[C@@H]1C(N)=O,
15.8 ×10⁻⁶ cm/s,5.2 ×10⁻⁶ cm/s,1444 nmol·h/L,3.2 L/kg,77%,1116 nmol·h/L,> 1000 µM,CN(C)C[C@@]1(C(N)=O)CCCN1C(=O)Nc1nc2c(s1)-c1nc(C(C)(C)C)ncc1CC2,
,,,,,,500 µM,CN(C)[C@@H]1C[C@@H](C(N)=O)N(C(=O)Nc2nc3c(s2)-c2nc(C(C)(C)C)ncc2CC3)C1,
,,4132 nmol·h/L,0.4 L/kg,39%,1585 nmol·h/L,65 µM,CC(C)(C)c1nc2c(s1)CCc1nc(NC(=O)N3CCC[C@H]3C(N)=O)sc1-2,
25.5 ×10⁻⁶ cm/s,3.4 ×10⁻⁶ cm/s,,,,,60 µM,CC(C)(C)c1ncc2c(n1)-c1sc(NC(=O)N3CCC[C@@]3(C)C(N)=O)nc1CC2,
21.7 ×10⁻⁶ cm/s,3.4 ×10⁻⁶ cm/s,5241 nmol·h/L,0.5 L/kg,36%,1874 nmol·h/L,71 µM,C[C@@H]1CCN(C(=O)Nc2nc3c(s2)-c2nc(C(C)(C)C)ncc2CC3)[C@@H]1C(N)=O,
,,1128 nmol·h/L,1.3 L/kg,18%,199 nmol·h/L,,Cc1nc(NC(=O)N2CCC[C@H]2C(N)=O)sc1-c1ccnc(C(C)(C)C)n1,
